Hits are enriched below; roughly 2.5% of the tested compounds scored in any of these assays.
MEKK2 mut-MEK5: MEK5 binding signal on mutant MEKK2 PB1, primary screen, biochemical, multiplex bead flow cytometry, Alexa488-MEK5. percent response, % at 10 µM. Alexa488-MEK5 binding to MEKK2 mutant. AID 1530, 2009. 0.35% of 290,000 active; in the data active means percent response above about 24%, passing the limit was not always enough
T cell modulator: modulators of CD8 T cell-vesicle binding, primary screen, mouse 2C CD8+ T cells, flow cytometry; 2C CD8+ T cell-vesicle binding; stronger effect = lower value; response (vesicle binding), % at 7 µM; 0.068% of 330,000 active;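 active means response, share of CD8 T cells binding vesicles, and their 90th percentile fluorescence all below set limits, cut at about 80% in these data, passing the limit was not always enough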;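 further: values below 100% mean blocked vesicle binding to the CD8+ T cells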
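Also added: QL9-peptide-loaded Drosophila micro-vesicles bearing Ld, ICAM-1 and B7-1; Test system: purified 2C TCR transgenic mouse naive CD8+ T cells; Measured by: cytometric PE anti-B7-1 and Alexa647 anti-CD8 signals after 1% paraformaldehyde fixation; Timing: binding step 1.5 h, 37 °C, antibody labelling 20 min, ice.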
UCH37 inh: inhibitors of human UCH37 deubiquitinase, primary screen, biochemical, Ub-AMC cleavage, fluorescence | Ubiquitin carboxyl-terminal hydrolase isozyme L5 (Homo sapiens), Q9Y5K5 | purified proteasome/UCH37 | inhibition, % (concentration not given with the values) | 0.33% of 330,000 active | AID 588478, 2011;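 active means mean inhibition over replicate wells above about 20%, limit read from the data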;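 further: 0% = compound-free wells with enzyme and 100% = wells lacking proteasome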
Target sequence (Q9Y5K5 whole entry, looked up): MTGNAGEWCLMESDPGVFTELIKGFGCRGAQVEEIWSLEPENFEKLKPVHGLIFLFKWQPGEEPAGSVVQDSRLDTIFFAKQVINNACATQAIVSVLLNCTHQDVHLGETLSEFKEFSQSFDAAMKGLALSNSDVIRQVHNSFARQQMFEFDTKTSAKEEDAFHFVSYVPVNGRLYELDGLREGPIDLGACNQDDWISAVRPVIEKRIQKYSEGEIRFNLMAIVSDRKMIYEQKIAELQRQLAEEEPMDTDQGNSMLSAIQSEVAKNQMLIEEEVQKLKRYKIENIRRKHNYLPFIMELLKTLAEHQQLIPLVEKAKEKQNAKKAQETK
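Material: Human UCH37 enzyme supplied as purified proteasome complex | Schedule: 30 min preincubation with enzyme, 25 min cleavage at room temperature | Detection: AMC fluorescence 355/460 nm | Measure: % inhibition of Ub-AMC cleavage fluorescence | Controls: Wells without proteasome as full block, compound-free enzyme plus substrate as uninhibited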
MEKK3 PB1 HTS: modulators of MEKK3-MEK5 PB1 binding, primary screen, biochemical, wildtype MEKK3, multiplex bead flow cytometry, Alexa488-MEK5 | bead-based flow cytometry, Alexa488-MEK5 binding to MEKK3; actives lie on both sides; 0 = blocked by unlabeled MEK5, 100 = vehicle | binding response (% of control), % at 10 µM | 1.4% of 290,000 active;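 active means binding response more than 3 SD above or below the average of its plate-row segment, actives on both sides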;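 further: Alexa488 bead fluorescence after subtracting the streptavidin-only scavenger bead signal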
MEKK2wt PB1 HTS: modulators of MEK5 binding to wildtype MEKK2, primary screen, biochemical, multiplex bead flow cytometry, Alexa488-MEK5 | Mitogen-activated protein kinase kinase kinase 2 (Homo sapiens), Q9Y2U5 | Alexa488-MEK5 binding to MEKK2 WT; actives lie on both sides | binding response (% of control), % at 10 µM | 1.1% of 290,000 active | AID 1531, 2009; in the data active means binding response below about 67% or above about 130%
Rce1 inh: yeast Rce1p protease inhibitors, primary screen, biochemical, fluorescence, cell-free homogeneous; yeast membranes, quenched prenylated peptide cleavage fluorescence; 0.27% of 290,000 active; AID 2563, 2010; calls only;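 active means fall in fluorescence gain of 50% or more versus controls, with final raw signal at or below 3038400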;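 further: plate controls were neutral control wells for no effect and wells lacking membranes for full effect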
Target sequence (Q03530 whole entry, looked up): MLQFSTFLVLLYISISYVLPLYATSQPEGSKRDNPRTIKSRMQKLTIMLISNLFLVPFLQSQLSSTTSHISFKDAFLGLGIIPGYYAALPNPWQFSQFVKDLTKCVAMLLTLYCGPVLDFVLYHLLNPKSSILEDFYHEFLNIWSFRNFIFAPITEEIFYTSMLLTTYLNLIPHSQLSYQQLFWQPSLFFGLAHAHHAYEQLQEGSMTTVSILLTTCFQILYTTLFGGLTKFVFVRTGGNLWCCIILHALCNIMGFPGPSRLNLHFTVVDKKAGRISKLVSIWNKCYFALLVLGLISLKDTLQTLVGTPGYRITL
* = called active by the depositor; [ ] = remark or other dose.

For CCc1cc(=O)n2c([nH]c3ccccc32)c1C#N the results were MEKK2 mut-MEK5 3, T cell modulator 115, UCH37 inh -167, MEKK3 PB1 HTS 101, MEKK2wt PB1 HTS 0.0* and Rce1 inh inactive.
Screening CC(=NNc1ccc(F)cc1F)c1cccs1 returned UCH37 inh 1.
COC1=C/C(=C/c2c(N)n3nc(CC(=O)N4CCCC4)sc3nc2=O)C=CC1=O was read as MEKK2 mut-MEK5 0, T cell modulator 476, UCH37 inh 13, MEKK3 PB1 HTS 94, MEKK2wt PB1 HTS 91 and Rce1 inh inactive.
Screening CC(=O)C(=NNc1cccc(Cl)c1)N1CCOCC1 returned UCH37 inh 12.
`CCc1nccn1CCC(=O)NC1CCCc2c1cnn2-c1ccc(F)cc1F` (stereo not drawn) gave MEKK2 mut-MEK5 -22, T cell modulator 390, UCH37 inh -2, MEKK3 PB1 HTS 71*[inhibitor], MEKK2wt PB1 HTS 66*[inhibitor] and Rce1 inh inactive.
For CC(C)=NN=C(c1cccc([N+](=O)[O-])c1)C12CN3CN(CN(C3)C1)C2 the results were UCH37 inh -14.
For CCC(=O)/C=C1/Sc2ccccc2N1CC the results were MEKK2 mut-MEK5 19, T cell modulator 160, UCH37 inh 22*, MEKK3 PB1 HTS 112, MEKK2wt PB1 HTS 92 and Rce1 inh inactive.
CC(=O)Nc1ccc(S(=O)(=O)N[C@@H](C)C(=O)OCC(=O)c2ccc(C)cc2)cc1 was read as T cell modulator 134 and UCH37 inh 0.
CC(=NNC(=O)c1ccc(Cl)s1)c1cccnc1 was read as UCH37 inh -1.
COc1ccc(C(=O)COC(=O)C(CC(C)C)N2C(=O)c3ccccc3C2=O)cc1 (stereo not drawn) was read as MEKK2 mut-MEK5 2, T cell modulator 658, UCH37 inh 0, MEKK3 PB1 HTS 100, MEKK2wt PB1 HTS 99 and Rce1 inh inactive.
`c1cnc2ncc3sccc3c2c1` gave MEKK2 mut-MEK5 -5, T cell modulator 190, UCH37 inh 28*, MEKK3 PB1 HTS 93, MEKK2wt PB1 HTS 94 and Rce1 inh inactive.
For CS(=O)(=O)Nc1ccc(C2=NN(S(=O)(=O)c3ccc(F)cc3)C(c3ccco3)C2)cc1 (stereo not drawn) the results were MEKK2 mut-MEK5 18, T cell modulator inactive, UCH37 inh 3, MEKK3 PB1 HTS 99, MEKK2wt PB1 HTS 3.0* and Rce1 inh inactive.
For COc1ccc(C2=NOC(C)(c3nnc(Cc4ccccc4)o3)C2)cc1 (stereo not drawn) the results were MEKK2 mut-MEK5 0, UCH37 inh 29*, MEKK3 PB1 HTS 100, MEKK2wt PB1 HTS 102 and Rce1 inh inactive.
COc1ccc(Br)cc1C(=O)Nc1cc(C)cc(C)c1 was read as MEKK2 mut-MEK5 -3, T cell modulator 372, UCH37 inh 4, MEKK3 PB1 HTS 94, MEKK2wt PB1 HTS 94 and Rce1 inh active.
Screening CC(=NNC(=O)c1nnn(-c2nonc2N)c1-c1ccc2c(c1)OCO2)c1ccc(F)cc1 returned UCH37 inh -22.
Screening O=C(CSc1n[nH]c(-c2ccc(S(=O)(=O)N3CCCCC3)cc2)n1)Nc1nccs1 returned MEKK2 mut-MEK5 -1, T cell modulator 255, UCH37 inh -5, MEKK3 PB1 HTS 101, MEKK2wt PB1 HTS 100 and Rce1 inh active.
Screening CCn1c(=O)cc(SCC(=O)N(C)Cc2ccccc2)c2ccccc21 returned MEKK2 mut-MEK5 3, T cell modulator 132, UCH37 inh -2, MEKK3 PB1 HTS 110, MEKK2wt PB1 HTS 109 and Rce1 inh inactive.
`N#Cc1nc(-c2ccco2)oc1N1CCN(C(c2ccccc2)c2ccccc2)CC1` gave MEKK2 mut-MEK5 -4, T cell modulator 667, UCH37 inh -30, MEKK3 PB1 HTS 91, MEKK2wt PB1 HTS 90 and Rce1 inh active.
`COCCCn1c(O)c(/C=C2\N=C(C#N)C(=Nc3ccc(C)cc3)O2)sc1=S` gave MEKK2 mut-MEK5 -23, T cell modulator 654, MEKK3 PB1 HTS 83, MEKK2wt PB1 HTS 33*[inhibitor] and Rce1 inh inactive.
`Cc1cc(C)n(CCC(=O)NN=Cc2c(O)ccc3ccccc23)n1` gave UCH37 inh 0.
O=C(O)c1ccc(-n2cccc2C=NNC(=O)c2cc3cc(Br)ccc3o2)cc1 was read as UCH37 inh 7.
CCOC(=O)c1ccc2c(c1)n(CC)c(/C=C/N(C)c1ccccc1)[n+]2CC was read as MEKK2 mut-MEK5 -1, T cell modulator 270, UCH37 inh 24*, MEKK3 PB1 HTS 98, MEKK2wt PB1 HTS 101 and Rce1 inh inactive.
Screening O=C(NN=Cc1ccc(Br)o1)c1cncc(Br)c1 returned UCH37 inh 3.
Screening COc1ccc(C2=COc3ccccc3C(=O)N2)cc1 returned MEKK2 mut-MEK5 -6, T cell modulator 180, UCH37 inh 4, MEKK3 PB1 HTS 98, MEKK2wt PB1 HTS 89 and Rce1 inh inactive.
Screening CS(=O)(=O)Nc1cccc(C2=NN(S(C)(=O)=O)C(c3ccccc3)C2)c1 (stereo not drawn) returned MEKK2 mut-MEK5 37, T cell modulator 386, UCH37 inh 4, MEKK3 PB1 HTS 104, MEKK2wt PB1 HTS 23* and Rce1 inh inactive.
COc1cc([N+](=O)[O-])ccc1-c1ccc(C=NNC(=O)OC(C)(C)C)o1 was read as UCH37 inh 10.
COc1cc(/C=N/N=C(/C(=O)c2ccccc2)c2ccccc2)cc(OC)c1O was read as MEKK2 mut-MEK5 0, T cell modulator 271, MEKK3 PB1 HTS 135*, MEKK2wt PB1 HTS 105 and Rce1 inh inactive.
For O=CN1CCCN(Cc2nc(-c3cccc(Cl)c3)no2)CC1 the results were MEKK2 mut-MEK5 1, T cell modulator 197, UCH37 inh 30*, MEKK3 PB1 HTS 101, MEKK2wt PB1 HTS 103 and Rce1 inh inactive.
Screening CCCC=NNC(=O)c1ccc(F)cc1 returned UCH37 inh 2.
For COc1ccc(-n2c(SCC(=O)N3CCOCC3)nc(O)c(Cc3ccccc3)c2=O)cc1 the results were MEKK2 mut-MEK5 -3, T cell modulator 289, UCH37 inh 30*, MEKK3 PB1 HTS 96, MEKK2wt PB1 HTS 94 and Rce1 inh inactive.
For O=C(Cn1nnc(-c2ccc(Cl)cc2)n1)NCc1ccco1 the results were MEKK2 mut-MEK5 11, T cell modulator 265, UCH37 inh 2, MEKK3 PB1 HTS 106, MEKK2wt PB1 HTS 106 and Rce1 inh inactive.
COc1cccc(C2C3=C(CCCC3=O)Nc3[nH]n(-c4ccccc4)c(=O)c32)c1 (stereo not drawn) was read as MEKK2 mut-MEK5 3, T cell modulator 266, UCH37 inh 5, MEKK3 PB1 HTS 109, MEKK2wt PB1 HTS 101 and Rce1 inh inactive.
